In ChEMBL document CHEMBL4387702, “Design and synthesis novel di-carbonyl analogs of curcumin (DACs) act as potent anti-inflammatory agents against LPS-induced acute lung injury (ALI)” (Eur J Med Chem, 2019):
Active and inactive are the calls of the source. No cut-off for these calls is given here.

Experiments:
[1] = system: RAW264.7; assay: Cytotoxicity against ICR mouse RAW264.7 cells assessed as effect on cell proliferation at 10 uM after 24 hrs by MTT assay; type: cell-based; conditions: raw264.7, 24 h
[2] = system: RAW264.7; assay: Inhibition of MAPK/NFkappaB in ICR mouse RAW264.7 cells assessed as reduction in LPS-induced TNFalpha production at 10 uM pretreated for 0.5 hrs followed by LPS challenge and measured after 24 hrs by ELISA relative to control; type: cell-based
[3] = system: RAW264.7; assay: Inhibition of MAPK/NFkappaB in ICR mouse RAW264.7 cells assessed as reduction in LPS-induced IL6 production at 10 uM pretreated for 0.5 hrs followed by LPS challenge and measured after 24 hrs by ELISA relative to control; type: cell-based
[4] = system: RAW264.7; assay: Inhibition of MAPK/NFkappaB in ICR mouse RAW264.7 cells assessed as reduction in LPS-induced TNF-alpha production at 10 uM pretreated for 0.5 hrs followed by LPS challenge and measured after 24 hrs by ELISA relative to curcumin; type: cell-based
[5] = system: RAW264.7; assay: Inhibition of MAPK/NFkappaB in ICR mouse RAW264.7 cells assessed as reduction in LPS-induced IL6 production at 10 uM pretreated for 0.5 hrs followed by LPS challenge and measured after 24 hrs by ELISA relative to piperlongumine; type: cell-based
[6] = system: RAW264.7; assay: Inhibition of MAPK/NFkappaB in ICR mouse RAW264.7 cells assessed as reduction in LPS-induced TNF-alpha production at 10 uM pretreated for 0.5 hrs followed by LPS challenge and measured after 24 hrs by ELISA relative to piperlongumine; type: cell-based
[7] = system: peritoneal macrophages (Mus musculus); assay: Inhibition of MAPK/NFkappaB in ICR mouse peritoneal macrophages assessed as reduction in LPS-induced IL6 production at 10 uM pretreated for 0.5 hrs followed by LPS challenge and measured after 24 hrs by ELISA relative to curcumin
[8] = biological target: MAP kinase p38 (Mus musculus) (UniProt P47811+O08911+Q9WUI1+Q9Z1B7); assay: Inhibition of LPS-induced p38 MAPK phosphorylation in ICR mouse RAW264.7 cells at 10 uM preincubated for 0.5 hrs followed by LPS challenge and measured after 30 mins by immunoblotting analysis; type: cell-based
Outline: (§1)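 RAW 264.7 cells were pretreated with compound for 0.5 h and then stimulated with LPS for 30 min. Lysates were resolved on 10% or 12% SDS-PAGE and transferred to nitrocellulose. Membranes were blocked in TBS (pH 7.6) with 0.05% Tween 20 and 5% milk. Blots were probed for p-p38, p38, p-ERK, ERK, IκBα and GAPDH, detected with HRP secondaries and ECL.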

[9] = system: RAW264.7; assay: Inhibition of MAPK/NFkappaB in ICR mouse RAW264.7 cells assessed as reduction in LPS-induced TNFalpha production pretreated for 0.5 hrs followed by LPS challenge and measured after 24 hrs by ELISA; type: cell-based
[10] = system: RAW264.7; assay: Inhibition of MAPK/NFkappaB in ICR mouse RAW264.7 cells assessed as reduction in LPS-induced IL6 production pretreated for 0.5 hrs followed by LPS challenge and measured after 24 hrs by ELISA; type: cell-based
[11] = Stability in pH 7.4 phosphate buffer assessed as compound decomposition measured up to 25 mins by UV-Vis spectroscopy; type: physicochemical; conditions: pH 7.4, 25 min
Outline: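 Compound stability was followed by recording UV-visible absorption spectra in phosphate buffer at pH 7.4.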

[12] = system: RAW264.7; assay: Inhibition of LPS-induced ERK phosphorylation in ICR mouse RAW264.7 cells at 10 uM preincubated for 0.5 hrs followed by LPS challenge and measured after 30 mins by immunoblotting analysis; type: cell-based; outline: as §1
[13] = system: RAW264.7; assay: Inhibition of NFkappaB/MAPK signaling in LPS-induced mouse RAW264.7 cells assessed as down regulation of IkappaB expression at 10 uM preincubated for 0.5 hrs followed by LPS-challenge and measured after 30 mins by immunoblotting analysis; type: cell-based; outline: as §1
[14] = biological target: Transcription factor p65 (Mus musculus) (UniProt Q04207); assay: Inhibition of LPS-induced NFkappaB p65 nuclear translocation in ICR mouse RAW264.7 cells preincubated for 0.5 hrs followed by LPS challenge and measured after 40 mins by DAPI staining-based immunofluorescence microscopic analysis; type: cell-based
Chain of Transcription factor p65 (Mus musculus) (Q04207 whole entry): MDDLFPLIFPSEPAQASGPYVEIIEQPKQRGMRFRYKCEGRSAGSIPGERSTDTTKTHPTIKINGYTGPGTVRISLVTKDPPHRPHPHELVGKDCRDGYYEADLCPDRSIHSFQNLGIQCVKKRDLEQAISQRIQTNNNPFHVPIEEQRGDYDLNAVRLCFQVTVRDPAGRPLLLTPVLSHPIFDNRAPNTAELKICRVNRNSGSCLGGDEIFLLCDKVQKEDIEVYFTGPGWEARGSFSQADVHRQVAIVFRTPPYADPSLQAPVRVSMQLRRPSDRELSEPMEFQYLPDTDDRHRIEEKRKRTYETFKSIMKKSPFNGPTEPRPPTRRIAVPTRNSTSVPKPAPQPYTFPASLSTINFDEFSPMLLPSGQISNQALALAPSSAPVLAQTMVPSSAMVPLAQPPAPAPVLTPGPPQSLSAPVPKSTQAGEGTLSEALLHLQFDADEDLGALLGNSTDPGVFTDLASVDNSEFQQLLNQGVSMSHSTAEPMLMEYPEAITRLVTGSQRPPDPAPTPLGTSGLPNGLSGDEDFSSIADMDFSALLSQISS
Outline: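 RAW 264.7 cells were pretreated with compound for 0.5 h, then given LPS for 40 min (methods) or 45 min (legend). Cells were fixed with 4% paraformaldehyde and permeabilized in methanol. Anti-p65 (1:200) was applied overnight at 4 °C, then PE-conjugated secondary (1:200) for 2 h. Nuclei were stained with DAPI and cells viewed by fluorescence microscopy.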

Structure (SMILES) | Activity [1] | inhibition [2] | inhibition [3] | also measured
COc1cc(/C=C/C(=O)N2CCC/C(=C\c3cc(OC)c(OC)c(OC)c3)C2=O)cc(OC)c1OC | Non-Toxic | 39.6 to 99.5% | 39.6 to 99.5% | 
COc1cc(/C=C2\CCCN(C(=O)/C=C/c3ccc(F)cc3)C2=O)cc(OC)c1OC | Non-Toxic |  |  | inhibition [4]: < 85.3%; inhibition [5]: < 85.3%; inhibition [6]: < 85.3%; inhibition [7]: < 85.3%
COc1cccc(/C=C/C(=O)N2CCC/C(=C\c3cc(OC)c(OC)c(OC)c3)C2=O)c1 | Non-Toxic | 39.6 to 99.5% | 39.6 to 99.5% | 
COc1cc(/C=C2\CCCN(C(=O)/C=C/c3ccc([N+](=O)[O-])cc3)C2=O)cc(OC)c1OC | Non-Toxic | 38.6% | 94.1% | 
COc1cc(/C=C2\CCCN(C(=O)/C=C/c3cccc(F)c3)C2=O)cc(OC)c1OC | Non-Toxic |  |  | inhibition [4]: < 85.3%; inhibition [5]: < 85.3%; inhibition [6]: < 85.3%; inhibition [7]: < 85.3%
COc1cccc(/C=C/C(=O)N2CCC/C(=C\c3cc(OC)c(OC)c(OC)c3)C2=O)c1OC | Non-Toxic | inactive | inactive | 
COc1cc(/C=C2\CCCN(C(=O)/C=C/c3ccc(F)cc3Cl)C2=O)cc(OC)c1OC | Non-Toxic | 38.5 to 53.4% | 46.8 to 68.2% | 
COc1ccc(/C=C/C(=O)N2CCC/C(=C\c3cc(OC)c(OC)c(OC)c3)C2=O)c(OC)c1 | Non-Toxic | 39.6 to 99.5% | 39.6 to 99.5% | 
COc1cc(/C=C2\CCCN(C(=O)/C=C/c3ccc(OC(C)=O)cc3)C2=O)cc(OC)c1OC | Non-Toxic | 39.6 to 99.5% | 39.6 to 99.5% | 
COc1cc(/C=C2\CCCN(C(=O)/C=C/c3cc(F)ccc3F)C2=O)cc(OC)c1OC | Non-Toxic | 38.5 to 53.4% | 46.8 to 68.2% | 
COc1ccc(/C=C/C(=O)N2CCC/C(=C\c3cc(OC)c(OC)c(OC)c3)C2=O)c(F)c1 | Non-Toxic | 39.6 to 99.5% | 39.6 to 99.5% | 
COc1ccccc1/C=C/C(=O)N1CCC/C(=C\c2cc(OC)c(OC)c(OC)c2)C1=O | Non-Toxic | 39.6 to 99.5% | 39.6 to 99.5% | 
COc1cc(/C=C2\CCCN(C(=O)/C=C/c3ccccc3F)C2=O)cc(OC)c1OC | Non-Toxic |  |  | inhibition [4]: < 85.3%; inhibition [5]: < 85.3%; inhibition [6]: < 85.3%; inhibition [7]: < 85.3%
COc1cc(/C=C2\CCCN(C(=O)/C=C/c3ccc(Br)cc3)C2=O)cc(OC)c1OC | Non-Toxic |  |  | inhibition [4]: < 85.3%; inhibition [5]: < 85.3%; inhibition [6]: < 85.3%; inhibition [7]: < 85.3%
COc1cc(/C=C2\CCCN(C(=O)/C=C/c3ccc(F)c(F)c3)C2=O)cc(OC)c1OC | Non-Toxic | 39.6 to 99.5% | 39.6 to 99.5% | 
COc1cc(/C=C2\CCCN(C(=O)/C=C/c3c(F)cccc3Cl)C2=O)cc(OC)c1OC | Non-Toxic | 38.5 to 53.4% | 46.8 to 68.2% | 
COc1cc(OC)c(OC)cc1/C=C/C(=O)N1CCC/C(=C\c2cc(OC)c(OC)c(OC)c2)C1=O | Non-Toxic | 39.6 to 99.5% | 39.6 to 99.5% | 
COc1cc(/C=C2\CCCN(C(=O)/C=C/c3ccccc3O)C2=O)cc(OC)c1OC | Non-Toxic | 39.6 to 99.5% | 39.6 to 99.5% | 
COc1cc(/C=C2\CCCN(C(=O)/C=C/c3ccccc3OC(C)=O)C2=O)cc(OC)c1OC | Non-Toxic | 39.6 to 99.5% | 39.6 to 99.5% | 
COc1cc(/C=C2\CCCN(C(=O)/C=C/c3cc(C)ccc3C)C2=O)cc(OC)c1OC | Non-Toxic | 39.6 to 99.5% | 39.6 to 99.5% | 
COc1cc(/C=C2\CCCN(C(=O)/C=C/c3cccc(Br)c3)C2=O)cc(OC)c1OC | Non-Toxic |  |  | inhibition [4]: < 85.3%; inhibition [5]: < 85.3%; inhibition [6]: < 85.3%; inhibition [7]: < 85.3%
COc1cc(/C=C2\CCCN(C(=O)/C=C/c3ccc(Cl)cc3Cl)C2=O)cc(OC)c1OC | Non-Toxic | 38.5 to 53.4% | 46.8 to 68.2% | 
COc1cc(/C=C/C(=O)N2CCC=CC2=O)cc(OC)c1OC [PIPLARTINE] | Non-Toxic | Active | Active | 
COc1ccc(F)c(/C=C/C(=O)N2CCC/C(=C\c3cc(OC)c(OC)c(OC)c3)C2=O)c1 | Non-Toxic | 38.5 to 53.4% | 46.8 to 68.2% | 
COc1cc(/C=C2\CCCN(C(=O)/C=C/c3ccccc3C(F)(F)F)C2=O)cc(OC)c1OC | Non-Toxic |  |  | inhibition [4]: < 85.3%; inhibition [5]: < 85.3%; inhibition [6]: < 85.3%; inhibition [7]: < 85.3%
COc1ccc(/C=C/C(=O)N2CCC/C(=C\c3cc(OC)c(OC)c(OC)c3)C2=O)cc1OC(C)=O | Non-Toxic | 39.6 to 99.5% | 39.6 to 99.5% | 
COc1cc(/C=C2\CCCN(C(=O)/C=C/c3ccccc3Cl)C2=O)cc(OC)c1OC | Non-Toxic |  |  | inhibition [4]: < 85.3%; inhibition [5]: < 85.3%; inhibition [6]: < 85.3%; inhibition [7]: < 85.3%
COc1cc(/C=C/C(=O)CC(=O)/C=C/c2ccc(O)c(OC)c2)ccc1O [CURCUMIN] | Non-Toxic | Active | Active | inhibition [8]: Active; inhibition [9]: Active; inhibition [10]: Active; Stability [11]: Unstable; inhibition [12]: Active; inhibition [13]: Active; inhibition [14]: Active
COc1cc(/C=C2\CCCN(C(=O)/C=C/c3c(Cl)cccc3Cl)C2=O)cc(OC)c1OC | Non-Toxic | 39.6 to 99.5% | 39.6 to 99.5% | 
